Values after ≈ are worked out from the molar mass of the structure shown.
Tests used:
Assay type in all cases: functional
Escherichia coli [1] = experiment: Antibacterial activity against Escherichia coli at 320 ug/ml after 24 hrs by Oxford cup assay; settings: read-out: IZ
Procedure, shortened: (§1)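 Oxford cup diffusion with clinical isolates. Inoculum made in 0.9% saline to a McFarland standard and spread evenly on nutrient agar. Compound solutions, prepared as for the agar dilution test, were added at the stated concentration to Oxford cups set equidistant on the agar surface. Inhibition zones were measured after 24 h at 37 °C.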

Staphylococcus aureus [2] = experiment: Antibacterial activity against methicillin-resistant Staphylococcus aureus at 320 ug/ml after 24 hrs by Oxford cup assay; settings: read-out: IZ
Procedure, shortened: (§2)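 Oxford cup diffusion: clinical isolate inoculum in 0.9% saline set by McFarland standard, spread evenly on nutrient agar. Cups placed equidistant on the surface and filled with compound solutions prepared as for the agar dilution test, at several concentrations. Inhibition zone measured after 24 h at 37 °C.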

[3] = tested on: Staphylococcus epidermidis; experiment: Antibacterial activity against methicillin-resistant Staphylococcus epidermidis after 48 hrs by agar dilution method
Procedure, shortened: (§3)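 Agar dilution per NCCLS: 2-fold serial dilutions incorporated into hot Mueller-Hinton agar. Clinical isolates grown from blood slants, suspended in sterile 0.90% NaCl to about 10⁵–10⁶ cfu/mL, spotted onto plates. Incubation 36.5 °C, 48 h. MIC taken as the lowest concentration giving complete growth inhibition. Run in triplicate at pH 7.40.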

Streptococcus agalactiae [4] = experiment: Antibacterial activity against Streptococcus agalactiae at 320 ug/ml after 24 hrs by Oxford cup assay; settings: read-out: IZ; procedure, shortened: as §1
[5] = tested on: Staphylococcus epidermidis; experiment: Antibacterial activity against methicillin-resistant Staphylococcus epidermidis at 320 ug/ml after 24 hrs by Oxford cup assay; settings: read-out: IZ; procedure, shortened: as §2
[6] = tested on: Staphylococcus epidermidis; experiment: Antibacterial activity against methicillin-resistant Staphylococcus epidermidis at 80 ug/ml after 24 hrs by Oxford cup assay; settings: read-out: IZ; procedure, shortened: as §2
Escherichia coli [7] = experiment: Antibacterial activity against Escherichia coli after 48 hrs by agar dilution method
Procedure, shortened: (§4)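 Agar dilution per NCCLS on clinical isolates. 2-fold serial dilutions of compound (2 mL) mixed into 18 mL hot Mueller-Hinton agar. Inoculum from blood slants, adjusted to approx. 10⁵–10⁶ cfu/mL in sterile 0.90% NaCl, then spotted onto the plates. Incubated 36.5 °C, 48 h. MIC is the lowest concentration giving complete growth inhibition. Run in triplicate at pH 7.40.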

Streptococcus agalactiae [8] = experiment: Antibacterial activity against Streptococcus agalactiae at 80 ug/ml after 24 hrs by Oxford cup assay; settings: read-out: IZ; procedure, shortened: as §1
Staphylococcus aureus [9] = experiment: Antibacterial activity against methicillin-resistant Staphylococcus aureus at 80 ug/ml after 24 hrs by Oxford cup assay; settings: read-out: IZ; procedure, shortened: as §2
Streptococcus agalactiae [10] = experiment: Antibacterial activity against Streptococcus agalactiae at 160 ug/ml after 24 hrs by Oxford cup assay; settings: read-out: IZ; procedure, shortened: as §1
Staphylococcus aureus [11] = experiment: Antibacterial activity against methicillin-resistant Staphylococcus aureus at 160 ug/ml after 24 hrs by Oxford cup assay; settings: read-out: IZ; procedure, shortened: as §2
Staphylococcus aureus [12] = experiment: Antibacterial activity against methicillin-resistant Staphylococcus aureus after 48 hrs by agar dilution method; procedure, shortened: as §3
Streptococcus agalactiae [13] = experiment: Antibacterial activity against Streptococcus agalactiae after 48 hrs by agar dilution method; procedure, shortened: as §4
Escherichia coli [14] = experiment: Antibacterial activity against Escherichia coli at 160 ug/ml after 24 hrs by Oxford cup assay; settings: read-out: IZ; procedure, shortened: as §1
Escherichia coli [15] = experiment: Antibacterial activity against Escherichia coli at 80 ug/ml after 24 hrs by Oxford cup assay; settings: read-out: IZ; procedure, shortened: as §1
[16] = tested on: Staphylococcus epidermidis; experiment: Antibacterial activity against methicillin-resistant Staphylococcus epidermidis at 160 ug/ml after 24 hrs by Oxford cup assay; settings: read-out: IZ; procedure, shortened: as §2

Row | SMILES | zone of inhibition at 320 µg/mL (Escherichia coli [1]) | zone of inhibition at 320 µg/mL (Staphylococcus aureus [2]) | MIC [3] | zone of inhibition at 320 µg/mL (Streptococcus agalactiae [4]) | zone of inhibition at 320 µg/mL [5] | zone of inhibition at 80 µg/mL [6] | MIC (Escherichia coli [7]) | zone of inhibition at 80 µg/mL (Streptococcus agalactiae [8]) | zone of inhibition at 80 µg/mL (Staphylococcus aureus [9]) | zone of inhibition at 160 µg/mL (Streptococcus agalactiae [10]) | zone of inhibition at 160 µg/mL (Staphylococcus aureus [11]) | MIC (Staphylococcus aureus [12]) | MIC (Streptococcus agalactiae [13]) | zone of inhibition at 160 µg/mL (Escherichia coli [14]) | zone of inhibition at 80 µg/mL (Escherichia coli [15]) | zone of inhibition at 160 µg/mL [16]
1 | C=C[C@]1(C)C[C@@H](OC(=O)CSC(C)(C)CNC(=O)[C@H](N)c2ccccc2)[C@]2(C)[C@H](C)CC[C@]3(CCC(=O)[C@H]32)[C@@H](C)[C@@H]1O | 10.8 mm | 10.2 mm | 16 µg/mL (≈ 26.7 µM) | 11 mm | 10.8 mm | 10.9 mm | 8 µg/mL (≈ 13.4 µM) | 10.1 mm | 9.41 mm | 10.6 mm | 9.98 mm | 2 µg/mL (≈ 3.34 µM) | 16 µg/mL (≈ 26.7 µM) | 11.3 mm | 9.2 mm | 10 mm
2 | C=C[C@]1(C)C[C@@H](OC(=O)CSC(C)(C)CNC(=O)[C@@H](N)c2ccccc2)[C@]2(C)[C@H](C)CC[C@]3(CCC(=O)[C@H]32)[C@@H](C)[C@@H]1O | 10.7 mm | 10.3 mm | 4 µg/mL (≈ 6.68 µM) | 11.2 mm | 11.2 mm | 10.3 mm | 4 µg/mL (≈ 6.68 µM) | 10.7 mm | 9.82 mm | 10.4 mm | 10.1 mm | 0.25 µg/mL (≈ 0.417 µM) | 8 µg/mL (≈ 13.4 µM) | 9.89 mm | 10 mm | 10.6 mm
3 | C=C[C@]1(C)C[C@@H](OC(=O)CSC(C)(C)CNC(=O)c2cc3ccccc3[nH]2)[C@]2(C)[C@H](C)CC[C@]3(CCC(=O)[C@H]32)[C@@H](C)[C@@H]1O | 10.8 mm | 8.52 mm | 16 µg/mL (≈ 26.3 µM) | 9.25 mm | 9 mm | 10.3 mm | 16 µg/mL (≈ 26.3 µM) | 9.31 mm | 9.05 mm | 9.62 mm | 8.77 mm | 2 µg/mL (≈ 3.28 µM) | 8 µg/mL (≈ 13.1 µM) | 9.52 mm | 8.87 mm | 8.84 mm
4 | C=C[C@]1(C)C[C@@H](OC(=O)CSC(C)(C)CNC(=O)OCC(C)C)[C@]2(C)[C@H](C)CC[C@]3(CCC(=O)[C@H]32)[C@@H](C)[C@@H]1O | 10.3 mm | 10.9 mm | 8 µg/mL (≈ 14.1 µM) | 10.2 mm | 11.1 mm | 10.6 mm | 16 µg/mL (≈ 28.3 µM) | 9.85 mm | 9.64 mm | 9.01 mm | 9.56 mm | 2 µg/mL (≈ 3.53 µM) | 4 µg/mL (≈ 7.07 µM) | 9.55 mm | 9.91 mm | 11 mm
5 | C=C[C@]1(C)C[C@@H](OC(=O)CSC(C)(C)CNC(=O)OCc2ccccc2)[C@]2(C)[C@H](C)CC[C@]3(CCC(=O)[C@H]32)[C@@H](C)[C@@H]1O | 14.7 mm | 12.7 mm | 32 µg/mL (≈ 53.3 µM) | 11.5 mm | 11 mm | 11 mm | 32 µg/mL (≈ 53.3 µM) | 10.7 mm | 10.4 mm | 10.6 mm | 11.5 mm | 4 µg/mL (≈ 6.67 µM) | 16 µg/mL (≈ 26.7 µM) | 15.3 mm | 11.7 mm | 10.2 mm
6 | C=C[C@]1(C)C[C@@H](OC(=O)CSCCN(CC)CC)[C@]2(C)[C@H](C)CC[C@]3(CCC(=O)[C@H]32)[C@@H](C)[C@@H]1O [TIAMULIN] | 18.3 mm | 18.3 mm | 2 µg/mL (≈ 4.05 µM) | 12.3 mm | 16.4 mm | 14.5 mm | 2 µg/mL (≈ 4.05 µM) | 11.1 mm | 16.5 mm | 11.4 mm | 17.6 mm | 0.5 µg/mL (≈ 1.01 µM) | 2 µg/mL (≈ 4.05 µM) | 16.5 mm | 15.2 mm | 15.6 mm
7 | C=C[C@]1(C)C[C@@H](OC(=O)CSC(C)(C)CNC(=O)[C@H](N)C(C)C)[C@]2(C)[C@H](C)CC[C@]3(CCC(=O)[C@H]32)[C@@H](C)[C@@H]1O [VALNEMULIN] | 24.5 mm | 25.8 mm | 0.5 µg/mL (≈ 0.885 µM) | 15.8 mm | 27.5 mm | 22.6 mm | 0.5 µg/mL (≈ 0.885 µM) | 12.8 mm | 20.4 mm | 14.5 mm | 22.9 mm | 0.125 µg/mL (≈ 0.221 µM) | 0.5 µg/mL (≈ 0.885 µM) | 23.7 mm | 19.5 mm | 25.9 mm
